Residue numbers refer to the chain shown, from its start.
Experiments:
Kir1.1 = target: T1, Kir1.1 (Homo sapiens, UniProt P48048); experiment: BL-1249 on helix bundle-crossing gated channel Kir1.1; format: cell-based; details: result in words
T1 sequence (P48048 1-391): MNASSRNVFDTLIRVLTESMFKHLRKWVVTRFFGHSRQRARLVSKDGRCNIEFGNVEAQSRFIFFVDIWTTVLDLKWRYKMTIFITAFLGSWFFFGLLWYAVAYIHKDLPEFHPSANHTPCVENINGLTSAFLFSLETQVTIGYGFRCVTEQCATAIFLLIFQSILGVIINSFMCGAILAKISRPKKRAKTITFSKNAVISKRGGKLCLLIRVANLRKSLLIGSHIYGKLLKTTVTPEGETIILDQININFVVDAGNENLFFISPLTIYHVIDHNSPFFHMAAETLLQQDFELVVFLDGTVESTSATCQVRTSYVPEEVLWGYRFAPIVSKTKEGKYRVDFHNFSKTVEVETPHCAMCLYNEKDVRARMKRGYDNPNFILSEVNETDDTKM

THIK-2 = target: T2, THIK-2 (Homo sapiens, UniProt Q9HB15); experiment: Extended screening of K2P channels with BL-1249: THIK-2; format: cell-based; details: result in words
T2 sequence (Q9HB15 1-430): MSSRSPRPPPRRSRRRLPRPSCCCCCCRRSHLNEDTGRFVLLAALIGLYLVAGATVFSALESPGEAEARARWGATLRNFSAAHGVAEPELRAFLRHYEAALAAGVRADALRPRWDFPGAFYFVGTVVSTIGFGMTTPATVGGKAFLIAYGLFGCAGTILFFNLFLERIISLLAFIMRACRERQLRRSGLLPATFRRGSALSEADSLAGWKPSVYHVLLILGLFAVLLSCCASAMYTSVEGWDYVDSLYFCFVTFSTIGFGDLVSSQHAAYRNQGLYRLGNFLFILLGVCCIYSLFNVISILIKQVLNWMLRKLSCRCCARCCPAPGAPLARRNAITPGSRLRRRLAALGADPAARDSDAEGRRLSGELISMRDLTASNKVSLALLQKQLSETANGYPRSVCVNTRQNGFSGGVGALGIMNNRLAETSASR

TREK-1 L304C = target: T3, TREK-1 L304C (Homo sapiens, UniProt O95069, L304C); experiment: Cysteine-modification protection: MTS-TBAO modification of TREK-1 L304C; format: cell-based; details: 10 μM MTS-TBAO; BL-1249 50 μM, ML335 50 μM, 2-APB 1 mM; result in words
T3 sequence (O95069 1-426 L304C): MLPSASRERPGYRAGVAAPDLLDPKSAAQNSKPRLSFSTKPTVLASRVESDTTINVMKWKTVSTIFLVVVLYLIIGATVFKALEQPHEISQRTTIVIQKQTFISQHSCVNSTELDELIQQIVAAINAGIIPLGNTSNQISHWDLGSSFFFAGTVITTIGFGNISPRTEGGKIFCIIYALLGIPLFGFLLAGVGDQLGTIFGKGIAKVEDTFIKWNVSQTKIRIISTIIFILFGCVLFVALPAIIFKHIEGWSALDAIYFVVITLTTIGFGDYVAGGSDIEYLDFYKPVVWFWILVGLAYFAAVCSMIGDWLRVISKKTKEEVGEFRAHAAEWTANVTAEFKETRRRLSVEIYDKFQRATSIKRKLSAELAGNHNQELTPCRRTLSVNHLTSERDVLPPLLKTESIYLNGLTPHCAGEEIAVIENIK

[1] = acidic tetrazole ring; no reference given; cited from earlier work
TREK-2 = target: T4, TREK-2 (Homo sapiens, UniProt P57789); experiment: Single channel recordings of TREK-2 expressed in HEK293 cells; format: cell-based; details: TREK-2 in HEK293 cells
T4 sequence (P57789 1-538): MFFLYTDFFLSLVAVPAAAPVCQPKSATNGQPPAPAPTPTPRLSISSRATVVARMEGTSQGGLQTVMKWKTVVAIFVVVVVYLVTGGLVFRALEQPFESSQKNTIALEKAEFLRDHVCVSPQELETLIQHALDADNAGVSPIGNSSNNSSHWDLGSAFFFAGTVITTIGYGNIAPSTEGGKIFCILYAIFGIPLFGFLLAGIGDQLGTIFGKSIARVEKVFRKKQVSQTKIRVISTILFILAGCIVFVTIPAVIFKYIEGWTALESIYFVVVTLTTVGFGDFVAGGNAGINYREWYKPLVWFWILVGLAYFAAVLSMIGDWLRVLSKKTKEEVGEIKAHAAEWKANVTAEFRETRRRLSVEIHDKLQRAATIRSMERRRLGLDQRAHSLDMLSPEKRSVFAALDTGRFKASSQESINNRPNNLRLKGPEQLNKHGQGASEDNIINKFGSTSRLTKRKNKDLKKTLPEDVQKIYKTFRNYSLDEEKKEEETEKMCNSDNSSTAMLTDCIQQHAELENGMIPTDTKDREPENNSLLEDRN

hERG = hERG (Homo sapiens, UniProt Q12809); experiment: hERG channel currents in inside-out patches; format: cell-based; details: inside-out patches; result in words
hERG, sequence (Q12809 whole entry): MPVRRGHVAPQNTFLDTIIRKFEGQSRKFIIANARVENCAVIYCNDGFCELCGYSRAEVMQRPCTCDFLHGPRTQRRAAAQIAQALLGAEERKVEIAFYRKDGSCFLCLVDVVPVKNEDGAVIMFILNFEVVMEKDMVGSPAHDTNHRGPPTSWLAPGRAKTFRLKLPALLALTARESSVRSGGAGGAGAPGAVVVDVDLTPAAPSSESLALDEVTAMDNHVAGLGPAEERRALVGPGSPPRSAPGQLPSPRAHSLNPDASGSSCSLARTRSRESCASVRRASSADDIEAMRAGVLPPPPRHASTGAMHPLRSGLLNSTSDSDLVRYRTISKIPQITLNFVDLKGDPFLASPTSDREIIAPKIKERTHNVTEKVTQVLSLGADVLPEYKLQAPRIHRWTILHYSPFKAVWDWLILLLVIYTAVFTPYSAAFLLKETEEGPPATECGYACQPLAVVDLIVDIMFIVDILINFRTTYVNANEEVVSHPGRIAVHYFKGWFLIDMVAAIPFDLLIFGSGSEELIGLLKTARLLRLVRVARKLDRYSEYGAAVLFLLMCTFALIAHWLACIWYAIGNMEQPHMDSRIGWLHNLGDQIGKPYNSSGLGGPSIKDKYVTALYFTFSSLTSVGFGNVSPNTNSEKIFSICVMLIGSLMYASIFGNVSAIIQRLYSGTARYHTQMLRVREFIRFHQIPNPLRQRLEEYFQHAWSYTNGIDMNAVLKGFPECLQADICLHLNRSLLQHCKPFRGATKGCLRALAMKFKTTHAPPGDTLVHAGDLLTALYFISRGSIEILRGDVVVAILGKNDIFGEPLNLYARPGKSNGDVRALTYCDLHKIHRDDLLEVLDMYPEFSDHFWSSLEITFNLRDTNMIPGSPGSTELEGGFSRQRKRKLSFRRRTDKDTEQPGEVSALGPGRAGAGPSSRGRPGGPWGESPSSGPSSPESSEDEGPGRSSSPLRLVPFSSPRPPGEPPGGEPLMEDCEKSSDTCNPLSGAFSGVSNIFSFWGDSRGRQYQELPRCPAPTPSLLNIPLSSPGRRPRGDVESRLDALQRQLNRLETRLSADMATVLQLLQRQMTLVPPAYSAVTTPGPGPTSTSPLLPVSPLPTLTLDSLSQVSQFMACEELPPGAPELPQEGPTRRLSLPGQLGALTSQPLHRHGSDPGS

TREK-1 = target: T5, TREK-1 (Homo sapiens, UniProt O95069); experiment: TREK-1 channel currents in inside-out patches; format: cell-based; details: inside-out patches; result in words
T5 sequence (O95069 1-426): T3 sequence (O95069 1-426 L304C) with C304L
How it was run: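 TREK-1 currents were recorded in inside-out patches from Xenopus oocytes and evoked by voltage ramps. Currents were read at +40 mV. Concentration-response curves were obtained with and without 5 μM THexA (tetrahexylammonium). THexA inhibition of basal current was quantified separately. n ≥ 8.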

SMILES: c1ccc(-c2nn[nH]n2)c(Nc2cccc3c2CCCC3)c1 [BL-1249]
- activation of Kir1.1 (Kir1.1): not activated
- activation of THIK-2 (THIK-2): potent activation
- time course of irreversible pore blockade by MTS-TBAO (TREK-1 L304C): markedly slowed
- pKa [1]: around 5
- single channel amplitude, outward (TREK-2; +100 mV, with BL-1249 (basal 17.7 ± 1.3), n = 7): 21.7 ± 1.4 pA
- single channel amplitude, inward (TREK-2; -100 mV, with BL-1249 (basal -29.3 ± 1.5), n = 7): -34.1 ± 1.9 pA
- open probability (TREK-2; result in words): increase in open probability
- opening / activation of hERG channels (hERG): equal efficiency in opening
- opening / activation of TREK-1 channels (TREK-1): equal efficiency in opening

Source: paper PMC6982535 (Science (New York, N.Y.), 2019)
